Assay results of several laboratories.
ALPI: Intestinal-type alkaline phosphatase (ALPI, Bos taurus, UniProt P19111)
EPHX2: Bifunctional epoxide hydrolase 2 (EPHX2, Homo sapiens, UniProt P34913)
LCK: Tyrosine-protein kinase Lck (LCK, Homo sapiens, UniProt P06239)
GRM2: Metabotropic glutamate receptor 2 (GRM2, Homo sapiens, UniProt Q14416)
Maob: Amine oxidase [flavin-containing] B (Maob, Rattus norvegicus, UniProt P19643)
NMUR1: Neuromedin-U receptor 1 (NMUR1, Homo sapiens, UniProt Q9HB89)
MAP2K4: Dual specificity mitogen-activated protein kinase kinase 4 (MAP2K4, Homo sapiens, UniProt P45985)

SMILES | target | read-out | action | technique | pH | IC50 [nM]
O=C1NC2=C(C(=O)N(c3ccc(F)cc3)C2)C(c2ccc(O)cc2)N1 (stereo not shown) | ALPI | enzyme activity | inhibitor | absorbance |  | 2500
CCCC(CNC(=O)Nc1ccccc1F)C1C2CC3CC(C2)CC1C3 (stereo not shown) | EPHX2 | enzyme activity | inhibitor | fluorescence |  | 106
COc1cc2nccc(Oc3ccc(NC(=O)c4cc5c(n(-c6ccccc6)c4=O)CCCC5=O)nc3)c2cc1OC | LCK | enzyme activity in cells | inhibitor | ATP luminescence |  | > 100
COc1ccc(-c2cc(C(N)=O)ncc2OCc2ccnc(F)c2)c(F)c1 | GRM2 | ion flux | antagonist |  |  | 46
CCC(C)(O)C(=O)N1CCC(NC(=O)Nc2ccc(OC(F)(F)F)c(F)c2)CC1 (stereo not shown) | EPHX2 | enzyme activity | inhibitor |  |  | 0.09
Cc1ccc(C(=O)Nc2ccc(Oc3cc4cnn(C)c4cc3-c3cn[nH]c3)c(F)c2)c(=O)n1-c1ccc(F)cc1 | Proto-oncogene tyrosine-protein kinase receptor Ret (RET, Homo sapiens, UniProt P07949, C634W) | phosphorylation in cells | inhibitor | western blot |  | 2000
CC(C)CCC[C@@H](C)[C@H]1CC[C@H]2[C@@H]3C[C@@H](NCCc4c[nH]cn4)[C@@]4(O)C[C@@H](O)CC[C@]4(C)[C@H]3CC[C@]12C | EPHX2 | enzyme activity | inhibitor |  |  | > 100000
CN1c2ccccc2C(=NN=Cc2cc3ccc(Cl)cc3nc2Cl)CS1(=O)=O | Maob | enzyme activity | inhibitor | fluorescence |  | 1210
COc1ccc(-c2cc(C(N)=O)ncc2OCc2ccc(OC)nc2)c(F)c1 | GRM2 | ion flux | antagonist |  |  | 224
O=C1NC2=C(C(=O)N(c3nc4ccccc4[nH]3)C2)C(c2ccc(O)cc2)N1 (stereo not shown) | ALPI | enzyme activity | inhibitor | absorbance |  | 11300
COc1ccc2c(Oc3ccc4c(C(=O)Nc5ccccc5N)cccc4c3)ccnc2c1 | LCK | enzyme activity | inhibitor |  |  | > 500
CNc1nc(C)nc(N[C@H]2CCC[C@@H](C(=O)NCc3ccc(C#N)cc3C(F)(F)F)C2)n1 | EPHX2 | enzyme activity | inhibitor |  |  | 0.4
CNC(=O)c1cc2c(Oc3ccc(NC(=O)C4(C(=O)Nc5ccc(F)cc5)CC4)cc3)ccnc2cc1OC | LCK | enzyme activity | inhibitor | radiometric |  | 12
O=C1NC2=C(C(=O)N(Cc3ccccc3)C2)C(c2ccccc2O)N1 (stereo not shown) | ALPI | enzyme activity | inhibitor | absorbance |  | 7670
O=C(Nc1ccccc1)NC12CC3CC(CC(C3)C1)C2 | EPHX2 | enzyme activity | inhibitor | fluorescence |  | 16.5
CC(=NN=C1CS(=O)(=O)N(C)c2ccccc21)c1cc(C)sc1C | Maob | enzyme activity | inhibitor | fluorescence |  | 2610
CC(C)(C)n1nc(-c2ccc3nc(OC4CC4)ccc3c2)c(C(N)=O)c1N | Mitogen-activated protein kinase kinase kinase 10 (MAP3K10, Homo sapiens, UniProt Q02779) | cell-free assay |  |  |  | > 10000
COc1ccc(N2CC3=C(C2=O)C(c2ccc(O)cc2)NC(=O)N3)cc1 (stereo not shown) | ALPI | enzyme activity | inhibitor | absorbance |  | 9430
Cc1ccc2cc(C=NN=C3CS(=O)(=O)N(C)c4ccccc43)c(Cl)nc2c1 | Maob | enzyme activity | inhibitor | fluorescence |  | 1050

SMILES | target | read-out | action | technique | pH | IC50 [nM]
COc1ccc(-c2cc(C(N)=O)ncc2OCc2ccn(C)n2)c(F)c1 | GRM2 | ion flux | antagonist |  |  | 21
CC(=NN=C1CS(=O)(=O)N(C)c2ccccc21)c1cccs1 | Maob | enzyme activity | inhibitor | fluorescence |  | 1980
Oc1c2ccccc2c2c3c(cccc13)N=N2 | Tyrosine-protein kinase JAK2 (JAK2, Homo sapiens, UniProt O60674) | enzyme activity | inhibitor |  |  | 736
COc1ccc(-c2cc(C(N)=O)ncc2OCc2ccncc2)c(F)c1 | GRM2 | ion flux | antagonist |  |  | 33
CC(C)C[C@H](NC(=O)[C@H](Cc1ccccc1)NC(=O)[C@@H](N)Cc1ccc(O)cc1)C(=O)N[C@@H](Cc1ccccc1)C(=O)N[C@@H](CCCNC(=N)N)C(=O)N1CCC[C@H]1C(=O)N[C@@H](CCCNC(=N)N)C(=O)N[C@@H](CC(N)=O)C(N)=O | NMUR1 | ligand displacement |  | radioligand |  | 0.661
O=C(Cc1cccc(Nc2ncnc3[nH]ccc23)c1)Nc1ccc(F)c(Cl)c1 | Proto-oncogene tyrosine-protein kinase receptor Ret (RET, Homo sapiens, UniProt P07949) | enzyme activity | inhibitor | mobility shift |  | > 20000
CCCCCCCCN1CC2=C(C1=O)C(c1ccccc1O)NC(=O)N2 (stereo not shown) | ALPI | enzyme activity | inhibitor | absorbance |  | 8710
CC(C)C[C@H](NC(=O)[C@H](Cc1ccccc1)NC(=O)[C@H](Cc1ccc(O)cc1)NC(=O)CNC(=O)[C@H](CCCNC(=N)N)NC(=O)[C@H](CO)NC(=O)[C@H](CCC(N)=O)NC(=O)[C@H](CO)NC(=O)[C@H](C)NC(=O)[C@H](Cc1ccccc1)NC(=O)[C@@H]1CCCN1C(=O)[C@H](CO)NC(=O)[C@H](CCC(N)=O)NC(=O)[C@H](Cc1ccccc1)NC(=O)[C@H](CCC(=O)O)NC(=O)[C@H](CCC(=O)O)NC(=O)[C@H](CC(=O)O)NC(=O)[C@@H](NC(=O)[C@H](CCCNC(=N)N)NC(=O)[C@@H](N)Cc1ccccc1)C(C)C)C(=O)N[C@@H](Cc1ccccc1)C(=O)N[C@@H](CCCNC(=N)N)C(=O)N1CCC[C@H]1C(=O)N[C@@H](CCCNC(=N)N)C(=O)N[C@@H](CC(N)=O)C(N)=O | NMUR1 | ligand displacement |  | radioligand |  | 0.107
CC/C(=N\NC(=O)C(C)Nc1ccccc1)c1ccc(O)c(C)c1O (stereo not shown) | Serine/threonine-protein kinase LATS2 (LATS2, Homo sapiens, UniProt Q9NRM7) | enzyme activity | inhibitor |  |  | 4.09
O=C1NC2=C(C(=O)N(Cc3ccc(Cl)cc3)C2)C(c2ccc(O)cc2)N1 (stereo not shown) | ALPI | enzyme activity | inhibitor | absorbance |  | 5350
Cn1ccc(COc2cnc(C(N)=O)cc2-c2ccc(F)cc2)n1 | GRM2 | ion flux | antagonist |  |  | 58
CC12CC3CC(C1)CC(NC(=O)Nc1ccccc1F)(C3)C2 | EPHX2 | enzyme activity | inhibitor | fluorescence |  | 1.5
CCN1CCN(Cc2ccc(NC(=O)Nc3ccc(Oc4cc(NC)ncn4)cc3)cc2C(F)(F)F)CC1 | MAP2K4 | enzyme activity | inhibitor | ADP detection |  | 40000
CC1=C(CC(=O)O)c2cc(F)ccc2/C1=C\c1ccc([S+](C)[O-])cc1 (stereo not shown) | Aldo-keto reductase family 1 member B1 (AKR1B1, Homo sapiens, UniProt P15121) | enzyme activity | inhibitor | absorbance | pH 6.2 | 300
O=C(CCCCCCCCc1ccc(O)c(O)c1)c1c(O)cccc1O | EPHX2 | enzyme activity | inhibitor | fluorescence |  | 25900
CN(C)CC#Cc1ccc2[nH]c3c(c2c1)-c1nc(N)ncc1CCC3 | MAP2K4 | enzyme activity | inhibitor | radiometric |  | > 10000
Cc1cnc(-c2ccc(-c3ccc(NC(=O)Nc4c(F)cc(F)cc4F)cc3F)c3c2C(=O)NC3)[nH]1 | LCK | enzyme activity | inhibitor |  |  | 0.7
CC(=NN=C1CS(=O)(=O)N(C)c2ccccc21)c1ccc([N+](=O)[O-])s1 | Maob | enzyme activity | inhibitor | fluorescence |  | 1250
